[ ]: non-standard residue; d: D form. Ahx = NCCCCCC(=O)O
B1: Recombinant protein RHAMM-CT (aa. 706–767) (domain or fragment)
chain: RDSYAQLLGHQNLKQKIKHVVKLKDENSQLKSEVSKLRSQLVKRKQNELRLQGELDKLQI

Legend:
[1] = molecular target: T1, RHAMM:HA interaction, immobilized recombinant RHAMM (Mus musculus, UniProt Q00547); test: Competitive ELISA, fluorescein-labelled peptides vs HA; type: binding; conditions: summary of the competitive ELISA results
T1 sequence (Q00547 with tags, fused parts or gaps): B1 chain

PC3MLN4 cells [2] = test: Anchorage independent growth; type: cell-based, human
PC3MLN4 cells [3] = test: Cell invasion assay; type: cell-based, human; conditions: 10 µg/mL, 48 hrs, compared to scrambled peptide control
Summary of the method: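 Gelatin invadopodia assay: PC3MLN4 cells are plated at 50% confluency on Cy3-gelatin-coated chamber slides in growth medium with test peptide or scrambled control peptide (10 µg/mL each). After 48 h, cells are fixed, stained with FITC-phalloidin and DAPI, and imaged by confocal microscopy to assess degradation of the fluorescent matrix.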

PC3MLN4 cells [4] = test: Cell adhesion on invasion assay substrates; type: cell-based, human; conditions: PC3MLN4 on the invasion assay substrates (not shown)
[5] = molecular target: T2, peptide 10b (EEDFGEEAEEEA); test: SPR
T2 peptide: Ac-C[Ahx]EEDFGEEAEEEA-NH2

[6] = molecular target: T3, peptide 14b (FTEAESNMNDLV); test: SPR
T3 peptide: Ac-C[Ahx]FTEAESNMNDLV-NH2

[7] = molecular target: T4, peptide 2b (VEGEGEEEGEEY); test: SPR
T4 peptide: Ac-C[Ahx]VEGEGEEEGEEY-NH2

Row | Molecule | Overall efficiency at competing with HA for binding to RHAMM [1] | Effect on anchorage independent proliferation (PC3MLN4 cells [2]) | Inhibition of the ability to degrade collagen (PC3MLN4 cells [3]) | Inhibition of cell adhesion (PC3MLN4 cells [4]) | Kd [5] | Kd [6] | Kd [7]
1 | EAFEDEEEEIDG [12a] | most efficient at competing with HA |  |  |  |  |  | 
2 | FTEAESNMNDLV [14a] | most efficient at competing with HA | marginal effects | 80% | no observed inhibition |  |  | 
3 | B1 |  |  |  |  | 0.032 µM | 0.03 µM | 0.024 µM

— paper PMC4721638 (Integrative biology : quantitative biosciences from nano to …, 2015)
